Laboratory results published in ChEMBL document CHEMBL1124339, “Conformationally restricted analogues of atriopeptin(103-125)amide” (J Med Chem, 1989).
Positions of bridges follow the written chain, without caps; N, C: chain ends. Non-standard residues stand in square brackets, D forms with d. Residues, ends and D or L forms follow the SMILES beside them. *: point of attachment. hCys = N[C@@H](CCS)C(=O)O; Acm = CC(=O)NC*

Legend:
[1] = Vasorelaxant activity in norepinephrine-contracted rabbit aortic rings, compared to AP(103-126); type: functional, Oryctolagus cuniculus, Aorta
[2] = system: Atrial natriuretic peptide receptor 3 (Oryctolagus cuniculus); test: Relative binding potency towards non-vasorelaxant binding site compared to AP(103-126)
Oryctolagus cuniculus = species on record: Oryctolagus cuniculus; test: Relative binding potency towards vasorelaxant binding site compared to AP(103-126)
Method in brief: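 Varied unlabeled peptide concentrations; started by adding membranes; 30 min at 25 °C. Filtration with ice-cold buffer, then gamma counting. Nonspecific binding measured with 10^-6 M unlabeled reference peptide. Specific binding fitted by nonlinear least squares.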

Row | Relative potency [2] | Relative potency (Oryctolagus cuniculus) | Compound | Relative potency [1]
1 |  |  | CC[C@H](C)[C@@H]1NC(=O)[C@H](CCCN=C(N)N)NC(=O)[C@H](CC(=O)O)NC(=O)[C@H]([C@@H](C)CC)NC(=O)[C@H](CCCN=C(N)N)NC(=O)[C@@H](CSCNC(C)=O)NC(=O)CNC(=O)[C@H](Cc2ccccc2)NC(=O)[C@@H](NC(=O)[C@H](CO)NC(=O)[C@@H](N)CO)CSSC[C@@H](C(=O)N[C@@H](CC(N)=O)C(=O)N[C@@H](CO)C(=O)N[C@@H](Cc2ccccc2)C(=O)N[C@@H](CCCN=C(N)N)C(N)=O)NC(=O)CNC(=O)[C@H](CC(C)C)NC(=O)CNC(=O)[C@@H](CSCNC(C)=O)NC(=O)[C@H](CCC(N)=O)NC(=O)[C@H](C)NC(=O)CNC1=O | 0.044
2 | 0.84 | 0.84 | CC[C@H](C)[C@@H]1NC(=O)[C@H](CCCN=C(N)N)NC(=O)[C@H](CC(=O)O)NC(=O)[C@H]([C@@H](C)CC)NC(=O)[C@H](CCCN=C(N)N)NC(=O)[C@@H](CCSCNC(C)=O)NC(=O)CNC(=O)[C@H](Cc2ccccc2)NC(=O)[C@@H](NC(=O)[C@H](CO)NC(=O)[C@@H](N)CO)CSSC[C@@H](C(=O)N[C@@H](CC(N)=O)C(=O)N[C@@H](CO)C(=O)N[C@@H](Cc2ccccc2)C(=O)N[C@@H](CCCN=C(N)N)C(N)=O)NC(=O)CNC(=O)[C@H](CC(C)C)NC(=O)CNC(=O)[C@@H](CCSCNC(C)=O)NC(=O)[C@H](CCC(N)=O)NC(=O)[C@H](C)NC(=O)CNC1=O | 
3 |  |  | CC[C@H](C)[C@@H]1NC(=O)[C@H](CCCN=C(N)N)NC(=O)[C@H](CC(=O)O)NC(=O)[C@H]([C@@H](C)CC)NC(=O)[C@H](CCCN=C(N)N)NC(=O)CNC(=O)CNC(=O)[C@H](Cc2ccccc2)NC(=O)[C@@H](NC(=O)[C@H](CO)NC(=O)[C@@H](N)CO)CSSC[C@@H](C(=O)N[C@@H](CC(N)=O)C(=O)N[C@@H](CO)C(=O)N[C@@H](Cc2ccccc2)C(=O)N[C@@H](CCCN=C(N)N)C(N)=O)NC(=O)CNC(=O)[C@H](CC(C)C)NC(=O)CNC(=O)[C@H](CSCNC(C)=O)NC(=O)[C@H](CCC(N)=O)NC(=O)[C@H](C)NC(=O)CNC1=O | 0.21
4 |  |  | CC[C@H](C)[C@H](NC(=O)[C@H](CC/N=C(/N)NO)NC(=O)[C@H](CC(=O)O)NC(=O)[C@@H](NC(=O)[C@H](CCN=C(N)N)NC(=O)[C@H](CSCNC(C)=O)NC(=O)CNC(=O)[C@H](Cc1ccccc1)NC(=O)[C@H](CSCNC(C)=O)NC(=O)[C@H](CO)NC(=O)[C@@H](N)CO)[C@@H](C)CC)C(=O)NCC(=O)N[C@@H](C)C(=O)N[C@@H](CCC(N)=O)C(=O)C1SSC[C@@H](C(=O)N[C@@H](CC(N)=O)C(=O)CN[C@@H](CO)C(=O)N[C@@H](Cc2ccccc2)C(=O)N[C@@H](CCCN=C(N)N)C(N)=O)NC(=O)CNC(=O)[C@H](CC(C)C)NC(=O)CNC(=O)[C@H]1N (stereo in doubt; 9b) | 0.013
5 | 0.91 | 0.91 | CC[C@H](C)[C@H]1NC(=O)[C@H](CCCN=C(N)N)NC(=O)[C@H](CC(=O)O)NC(=O)[C@@H]([C@@H](C)CC)NC(=O)[C@H](CCCN=C(N)N)NC(=O)[C@@H](CSCNC(C)=O)NC(=O)CNC(=O)[C@@H](Cc2ccccc2)NC(=O)[C@H](NC(=O)[C@H](CO)NC(=O)[C@@H](N)CO)CSSC[C@H](C(=O)N[C@@H](CC(N)=O)C(=O)N[C@@H](CO)C(=O)N[C@@H](Cc2ccccc2)C(=O)N[C@@H](CCCN=C(N)N)C(N)=O)NC(=O)CNC(=O)[C@@H](CC(C)C)NC(=O)CNC(=O)[C@@H](CSCNC(C)=O)NC(=O)[C@H](CCC(N)=O)NC(=O)[C@@H](C)NC(=O)CNC1=O | 
6 |  |  | CC[C@H](C)[C@@H]1NC(=O)[C@H](CCCN=C(N)N)NC(=O)[C@H](CC(=O)O)NC(=O)[C@H]([C@@H](C)CC)NC(=O)[C@H](CCCN=C(N)N)NC(=O)[C@H](CSCNC(C)=O)NC(=O)CNC(=O)[C@H](Cc2ccccc2)NC(=O)[C@@H](NC(=O)[C@H](CO)NC(=O)[C@@H](N)CO)CSSC[C@@H](C(=O)N[C@@H](CC(N)=O)C(=O)N[C@@H](CO)C(=O)N[C@@H](Cc2ccccc2)C(=O)N[C@@H](CCCN=C(N)N)C(N)=O)NC(=O)CNC(=O)[C@H](CC(C)C)NC(=O)CNC(=O)[C@H](CO)NC(=O)[C@H](CCC(N)=O)NC(=O)[C@H](C)NC(=O)CNC1=O | 1.03
7 |  |  | CC[C@H](C)[C@@H]1NC(=O)[C@H](CCCN=C(N)N)NC(=O)[C@H](CC(=O)O)NC(=O)[C@H]([C@@H](C)CC)NC(=O)[C@H](CCCN=C(N)N)NC(=O)[C@@H](NC(=O)CNC(=O)[C@H](Cc2ccccc2)NC(=O)[C@H](CSCNC(C)=O)NC(=O)[C@H](CO)NC(=O)[C@@H](N)CO)CSSC[C@@H](C(=O)N[C@@H](CC(N)=O)C(=O)N[C@@H](CO)C(=O)N[C@@H](Cc2ccccc2)C(=O)N[C@@H](CCCN=C(N)N)C(N)=O)NC(=O)CNC(=O)[C@H](CC(C)C)NC(=O)CNC(=O)[C@H](CSCNC(C)=O)NC(=O)[C@H](CCC(N)=O)NC(=O)[C@H](C)NC(=O)CNC1=O (H-SSC(Acm)FGCRIDRIGAQC(Acm)GLGCNSFR-NH2; disulfide 6-19) | 0.0022
8 |  |  | CC[C@H](C)[C@@H]1NC(=O)[C@H](CCCN=C(N)N)NC(=O)[C@H](CC(=O)O)NC(=O)[C@H]([C@@H](C)CC)NC(=O)[C@H](CCCN=C(N)N)NC(=O)[C@@H]2CCSSC[C@H](NC(=O)[C@H](CCC(N)=O)NC(=O)[C@H](C)NC(=O)CNC1=O)C(=O)NCC(=O)N[C@@H](CC(C)C)C(=O)NCC(=O)N[C@H](C(=O)N[C@@H](CC(N)=O)C(=O)N[C@@H](CO)C(=O)N[C@@H](Cc1ccccc1)C(=O)N[C@@H](CCCN=C(N)N)C(N)=O)CSSC[C@H](NC(=O)[C@H](CO)NC(=O)[C@@H](N)CO)C(=O)N[C@@H](Cc1ccccc1)C(=O)NCC(=O)N2 (H-SSCFG[hCys]RIDRIGAQCGLGCNSFR-NH2; disulfide 3-19, 6-15) | 0.049
9 |  |  | CC[C@H](C)[C@@H]1NC(=O)[C@H](CCCN=C(N)N)NC(=O)[C@H](CC(=O)O)NC(=O)[C@H]([C@@H](C)CC)NC(=O)[C@H](CCCN=C(N)N)NC(=O)[C@H](CCSCNC(C)=O)NC(=O)CNC(=O)[C@H](Cc2ccccc2)NC(=O)[C@@H](NC(=O)[C@H](CO)NC(=O)[C@@H](N)CO)CSSC[C@@H](C(=O)N[C@@H](CC(N)=O)C(=O)N[C@@H](CO)C(=O)N[C@@H](Cc2ccccc2)C(=O)N[C@@H](CCCN=C(N)N)C(N)=O)NC(=O)CNC(=O)[C@H](CC(C)C)NC(=O)CNC(=O)[C@H](CSCNC(C)=O)NC(=O)[C@H](CCC(N)=O)NC(=O)[C@H](C)NC(=O)CNC1=O | 0.24
10 |  |  | CC[C@H](C)[C@@H]1NC(=O)[C@H](CCCN=C(N)N)NC(=O)[C@H](CC(=O)O)NC(=O)[C@H]([C@@H](C)CC)NC(=O)[C@H](CCCN=C(N)N)NC(=O)[C@H](CSCNC(C)=O)NC(=O)CNC(=O)[C@H](Cc2ccccc2)NC(=O)[C@@H](NC(=O)[C@H](CO)NC(=O)[C@@H](N)CO)CSSC[C@@H](C(=O)N[C@@H](CC(N)=O)C(=O)N[C@@H](CO)C(=O)N[C@@H](Cc2ccccc2)C(=O)N[C@@H](CCCN=C(N)N)C(N)=O)NC(=O)CNC(=O)[C@H](CC(C)C)NC(=O)CNC(=O)[C@H](CSCNC(C)=O)NC(=O)[C@H](CCC(N)=O)NC(=O)[C@H](C)NC(=O)CNC1=O | 0.43
11 |  |  | CC[C@H](C)[C@@H]1NC(=O)[C@H](CCCN=C(N)N)NC(=O)[C@H](CC(=O)O)NC(=O)[C@H]([C@@H](C)CC)NC(=O)[C@H](CCCN=C(N)N)NC(=O)[C@H](CCSCNC(C)=O)NC(=O)CNC(=O)[C@H](Cc2ccccc2)NC(=O)[C@@H](NC(=O)[C@H](CO)NC(=O)[C@@H](N)CO)CSSC[C@@H](C(=O)N[C@@H](CC(N)=O)C(=O)N[C@@H](CO)C(=O)N[C@@H](Cc2ccccc2)C(=O)N[C@@H](CCCN=C(N)N)C(N)=O)NC(=O)CNC(=O)[C@H](CC(C)C)NC(=O)CNC(=O)[C@H](CCSCNC(C)=O)NC(=O)[C@H](CCC(N)=O)NC(=O)[C@H](C)NC(=O)CNC1=O | 0.068
12 |  |  | CC[C@H](C)[C@@H]1NC(=O)[C@H](CCCN=C(N)N)NC(=O)[C@H](CC(=O)O)NC(=O)[C@H]([C@@H](C)CC)NC(=O)[C@H](CCCN=C(N)N)NC(=O)[C@H](CSCNC(C)=O)NC(=O)CNC(=O)[C@H](Cc2ccccc2)NC(=O)[C@@H](NC(=O)[C@H](CO)NC(=O)[C@@H](N)CO)CSSC[C@@H](C(=O)NCC(=O)N[C@@H](CC(C)C)C(=O)NCC(=O)N[C@@H](CSCNC(C)=O)C(=O)N[C@@H](CC(N)=O)C(=O)N[C@@H](CO)C(=O)N[C@@H](Cc2ccccc2)C(=O)N[C@@H](CCCN=C(N)N)C(N)=O)NC(=O)[C@H](CCC(N)=O)NC(=O)[C@H](C)NC(=O)CNC1=O | 0.042
13 |  |  | CC[C@H](C)[C@H](NC(=O)[C@H](CC/N=C(/N)NO)NC(=O)[C@H](CC(=O)O)NC(=O)[C@@H](NC(=O)[C@H](CCN=C(N)N)NC(=O)[C@H](CSCNC(C)=O)NC(=O)CNC(=O)[C@H](Cc1ccccc1)NC(=O)[C@H](CSCNC(C)=O)NC(=O)[C@H](CO)NC(=O)[C@@H](N)CO)[C@@H](C)CC)C(=O)NCC(=O)N[C@@H](C)C(=O)N[C@@H](CCC(N)=O)C(=O)C1SSC[C@@H](C(=O)N[C@@H](CC(N)=O)C(=O)CN[C@@H](CO)C(=O)N[C@@H](Cc2ccccc2)C(=O)N[C@@H](CCCN=C(N)N)C(N)=O)NC(=O)CNC(=O)[C@H](CC(C)C)NC(=O)CNC(=O)[C@H]1N (stereo in doubt; 9a) | 0.028
14 |  |  | CC[C@H](C)[C@@H]1NC(=O)[C@H](CCCN=C(N)N)NC(=O)[C@H](CC(=O)O)NC(=O)[C@H]([C@@H](C)CC)NC(=O)[C@H](CCCN=C(N)N)NC(=O)CNC(=O)CNC(=O)[C@H](Cc2ccccc2)NC(=O)[C@@H](NC(=O)[C@H](CO)NC(=O)[C@@H](N)CO)CSSC[C@@H](C(=O)N[C@@H](CC(N)=O)C(=O)N[C@@H](CO)C(=O)N[C@@H](Cc2ccccc2)C(=O)N[C@@H](CCCN=C(N)N)C(N)=O)NC(=O)CNC(=O)[C@H](CC(C)C)NC(=O)CNC(=O)[C@H](CO)NC(=O)[C@H](CCC(N)=O)NC(=O)[C@H](C)NC(=O)CNC1=O | 1.7
15 |  |  | CC[C@H](C)[C@@H]1NC(=O)[C@H](CCCN=C(N)N)NC(=O)[C@H](CC(=O)O)NC(=O)[C@H]([C@@H](C)CC)NC(=O)[C@H](CCCN=C(N)N)NC(=O)[C@H]2CSSC[C@@H](NC(=O)[C@H](CCC(N)=O)NC(=O)[C@H](C)NC(=O)CNC1=O)C(=O)NCC(=O)N[C@@H](CC(C)C)C(=O)NCC(=O)N[C@H](C(=O)N[C@@H](CC(N)=O)C(=O)N[C@@H](CO)C(=O)N[C@@H](Cc1ccccc1)C(=O)N[C@@H](CCCN=C(N)N)C(N)=O)CSSC[C@H](NC(=O)[C@H](CO)NC(=O)[C@@H](N)CO)C(=O)N[C@@H](Cc1ccccc1)C(=O)NCC(=O)N2 | 0.0073
